Measured values reported in ChEMBL document CHEMBL3596093, “Synthesis and antimicrobial evaluation of 5-aryl-1,2,4-triazole-3-thione derivatives containing a rhodanine moiety” (2015).
≈ marks a conversion by molar mass, not a printed value.

Legend:
Staphylococcus aureus [1] = experiment: Bactericidal activity against quinolone-resistant Staphylococcus aureus CCARM 3505 after 24 hrs by agar plate method; assay type: functional; conditions: CCARM 3505, 24 h
How it was run: (§1)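 5 µL from each well without visible growth plated on fresh Mueller-Hinton agar, then 37 °C for a further 24 h. MBC is the lowest concentration giving no visible colonies. Run in triplicate.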

Staphylococcus aureus [2] = experiment: Bactericidal activity against methicillin-resistant Staphylococcus aureus CCARM 3167 after 24 hrs by agar plate method; assay type: functional; conditions: CCARM 3167, 24 h; how it was run: as §1
Staphylococcus aureus [3] = experiment: Antibacterial activity against methicillin-resistant Staphylococcus aureus CCARM 3167 after 24 hrs by two-fold serial dilution method; assay type: functional; conditions: CCARM 3167, 24 h
How it was run: (§2)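 Broth microdilution MIC. Bacteria grown to mid-log phase in Mueller-Hinton broth, diluted 1000-fold, about 10^5 CFU/mL. Compounds from DMSO stocks, two-fold serial dilution from a final 64 µg/mL. Incubation at 37 °C for 24 h. Growth read as absorbance at 630 nm on a microplate reader. Run in triplicate.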

Candida albicans [4] = experiment: Antifungal activity against Candida albicans 7535 after 24 hrs by two-fold serial dilution method; assay type: functional; conditions: Candida albicans, 7535, 24 h
Pseudomonas aeruginosa [5] = experiment: Antibacterial activity against Pseudomonas aeruginosa 2004 after 24 hrs by two-fold serial dilution method; assay type: functional; conditions: Pseudomonas aeruginosa, 2004, 24 h
How it was run: (§3)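 Strains grown to mid-log phase in Mueller-Hinton broth, then diluted 1000-fold in the same broth to about 10^5 CFU/mL. Compounds were made up as DMSO stocks and two-fold serially diluted from a final top concentration of 64 µg/mL. Incubation was 37 °C for 24 h. Growth was read as absorbance at 630 nm on a microplate reader. MIC assays were run in triplicate.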

Staphylococcus aureus [6] = experiment: Antibacterial activity against Staphylococcus aureus KCTC 503 after 24 hrs by two-fold serial dilution method; assay type: functional; conditions: KCTC 503, 24 h; how it was run: as §3
Staphylococcus aureus [7] = experiment: Bactericidal activity against Staphylococcus aureus RN4220 after 24 hrs by agar plate method; assay type: functional; conditions: RN4220, 24 h
How it was run: (§4)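 Samples of 5 µL from MIC wells with no visible growth were plated onto fresh Mueller-Hinton agar and incubated a further 24 h at 37 °C. MBC is the lowest concentration giving no visible colony growth on the agar. Assays were run in triplicate.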

Pseudomonas aeruginosa [8] = experiment: Antibacterial activity against Pseudomonas aeruginosa 2742 after 24 hrs by two-fold serial dilution method; assay type: functional; conditions: Pseudomonas aeruginosa, 2742, 24 h; how it was run: as §3
Escherichia coli [9] = experiment: Antibacterial activity against Escherichia coli KCTC 1924 after 24 hrs by two-fold serial dilution method; assay type: functional; conditions: KCTC 1924, 24 h; how it was run: as §3
Salmonella typhimurium = experiment: Antibacterial activity against Salmonella typhimurium 2421 after 24 hrs by two-fold serial dilution method; assay type: functional, Salmonella enterica subsp. enterica serovar Typhimurium; conditions: Salmonella enterica, 2421, 24 h; how it was run: as §3
Streptococcus mutans [10] = experiment: Bactericidal activity against Streptococcus mutans 3065 after 24 hrs by agar plate method; assay type: functional; conditions: Streptococcus mutans, 3065, 24 h; how it was run: as §4
Staphylococcus aureus [11] = experiment: Antibacterial activity against Staphylococcus aureus RN4220 after 24 hrs by two-fold serial dilution method; assay type: functional; conditions: RN4220, 24 h; how it was run: as §2
Staphylococcus aureus [12] = experiment: Antibacterial activity against Staphylococcus aureus KCTC 209 after 24 hrs by two-fold serial dilution method; assay type: functional; conditions: KCTC 209, 24 h; how it was run: as §3
Staphylococcus aureus [13] = experiment: Antibacterial activity against methicillin-resistant Staphylococcus aureus CCARM 3506 after 24 hrs by two-fold serial dilution method; assay type: functional; conditions: CCARM 3506, 24 h; how it was run: as §2
Escherichia coli [14] = experiment: Antibacterial activity against Escherichia coli CCARM 1356 after 24 hrs by two-fold serial dilution method; assay type: functional; conditions: CCARM 1356, 24 h; how it was run: as §3
[15] = system: Staphylococcus aureus subsp. aureus RN4220; experiment: Ratio of MBC to MIC for Staphylococcus aureus RN4220; assay type: functional
How it was run: (§5)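 The ratio divides MBC by MIC for the same strain. MIC comes from two-fold broth microdilution in Mueller-Hinton broth (about 10^5 CFU/mL, 37 °C, 24 h, absorbance at 630 nm). MBC comes from subculturing 5 µL from clear wells onto Mueller-Hinton agar for another 24 h at 37 °C, taken as the lowest concentration with no colonies.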

Staphylococcus aureus [16] = experiment: Ratio of MBC to MIC for Staphylococcus aureus KCTC 503; assay type: functional; how it was run: as §5
Streptococcus mutans [17] = experiment: Antibacterial activity against Streptococcus mutans 3065 after 24 hrs by two-fold serial dilution method; assay type: functional; conditions: Streptococcus mutans, 3065, 24 h; how it was run: as §3
Staphylococcus aureus [18] = experiment: Antibacterial activity against quinolone-resistant Staphylococcus aureus CCARM 3505 after 24 hrs by two-fold serial dilution method; assay type: functional; conditions: CCARM 3505, 24 h; how it was run: as §2
Staphylococcus aureus [19] = experiment: Bactericidal activity against Staphylococcus aureus KCTC 503 after 24 hrs by agar plate method; assay type: functional; conditions: KCTC 503, 24 h; how it was run: as §1
Staphylococcus aureus [20] = experiment: Bactericidal activity against quinolone-resistant Staphylococcus aureus CCARM 3519 after 24 hrs by agar plate method; assay type: functional; conditions: CCARM 3519, 24 h; how it was run: as §1
Staphylococcus aureus [21] = experiment: Bactericidal activity against methicillin-resistant Staphylococcus aureus CCARM 3506 after 24 hrs by agar plate method; assay type: functional; conditions: CCARM 3506, 24 h; how it was run: as §1
Staphylococcus aureus [22] = experiment: Antibacterial activity against quinolone-resistant Staphylococcus aureus CCARM 3519 after 24 hrs by two-fold serial dilution method; assay type: functional; conditions: CCARM 3519, 24 h; how it was run: as §2
Staphylococcus aureus [23] = experiment: Bactericidal activity against Staphylococcus aureus KCTC 209 after 24 hrs by agar plate method; assay type: functional; conditions: KCTC 209, 24 h; how it was run: as §4
Escherichia coli [24] = experiment: Ratio of MBC to MIC for Escherichia coli KCTC 1924; assay type: functional; how it was run: as §5
Staphylococcus aureus [25] = experiment: Ratio of MBC to MIC for Staphylococcus aureus KCTC 209; assay type: functional; how it was run: as §5
Escherichia coli [26] = experiment: Bactericidal activity against Escherichia coli KCTC 1924 after 24 hrs by agar plate method; assay type: functional; conditions: KCTC 1924, 24 h; how it was run: as §4
Candida albicans [27] = experiment: Fungicidal activity against Candida albicans 7535 after 24 hrs by agar plate method; assay type: functional; conditions: Candida albicans, 7535, 24 h

Compound	MBC (Staphylococcus aureus [1]) [µg/mL]	MBC (Staphylococcus aureus [2]) [µg/mL]	MIC (Staphylococcus aureus [3]) [µg/mL]	MIC (Candida albicans [4]) [µg/mL]	MIC (Pseudomonas aeruginosa [5]) [µg/mL]	MIC (Staphylococcus aureus [6]) [µg/mL]	MBC (Staphylococcus aureus [7]) [µg/mL]	MIC (Pseudomonas aeruginosa [8]) [µg/mL]	MIC (Escherichia coli [9]) [µg/mL]	MIC (Salmonella typhimurium) [µg/mL]	MBC (Streptococcus mutans [10]) [µg/mL]	MIC (Staphylococcus aureus [11]) [µg/mL]	MIC (Staphylococcus aureus [13]) [µg/mL]	MIC (Escherichia coli [14]) [µg/mL]	MIC (Streptococcus mutans [17]) [µg/mL]	MIC (Staphylococcus aureus [18]) [µg/mL]	MBC (Staphylococcus aureus [19]) [µg/mL]	MBC (Staphylococcus aureus [20]) [µg/mL]	MBC (Staphylococcus aureus [21]) [µg/mL]	MIC (Staphylococcus aureus [22]) [µg/mL]	also measured
O=C(O)[C@H](Cc1ccccc1)N1C(=O)/C(=C/c2ccc(/C=N/n3c(-c4ccccc4)n[nH]c3=S)cc2)SC1=S	32 (≈ 56 µM)	16 (≈ 28 µM)	8 (≈ 14 µM)	> 64	> 128	8 (≈ 14 µM)	16 (≈ 28 µM)	> 128	> 128	> 128	16 (≈ 28 µM)	8 (≈ 14 µM)	8 (≈ 14 µM)	> 128	8 (≈ 14 µM)	8 (≈ 14 µM)	8 (≈ 14 µM)	32 (≈ 56 µM)	32 (≈ 56 µM)	8 (≈ 14 µM)	MIC (Staphylococcus aureus [12]): > 64 µg/mL; Ratio [15]: 2; Ratio (Staphylococcus aureus [16]): <=4
O=C(O)[C@H](Cc1ccccc1)N1C(=O)/C(=C/c2ccc(/C=N/n3c(-c4ccccc4Cl)n[nH]c3=S)cc2)SC1=S	> 128	32 (≈ 52.8 µM)	16 (≈ 26.4 µM)	> 64	> 128	16 (≈ 26.4 µM)	32 (≈ 52.8 µM)	> 128	> 128	> 128	> 128	16 (≈ 26.4 µM)	16 (≈ 26.4 µM)	> 128	16 (≈ 26.4 µM)	16 (≈ 26.4 µM)	64 (≈ 106 µM)	> 128	64 (≈ 106 µM)	16 (≈ 26.4 µM)	MIC (Staphylococcus aureus [12]): > 64 µg/mL; Ratio [15]: 2; Ratio (Staphylococcus aureus [16]): <=4
O=C(O)[C@H](Cc1ccccc1)N1C(=O)/C(=C/c2ccc(/C=N/n3c(-c4cccc(Cl)c4)n[nH]c3=S)cc2)SC1=S	32 (≈ 52.8 µM)	8 (≈ 13.2 µM)	8 (≈ 13.2 µM)	8 (≈ 13.2 µM)	> 128	8 (≈ 13.2 µM)	8 (≈ 13.2 µM)	> 128	8 (≈ 13.2 µM)	> 128	> 32	8 (≈ 13.2 µM)	16 (≈ 26.4 µM)	> 128	4 (≈ 6.6 µM)	8 (≈ 13.2 µM)	16 (≈ 26.4 µM)	32 (≈ 52.8 µM)	16 (≈ 26.4 µM)	8 (≈ 13.2 µM)	MBC (Staphylococcus aureus [23]): 16 µg/mL (≈ 26.4 µM); Ratio (Escherichia coli [24]): <=4; MIC (Staphylococcus aureus [12]): 8 µg/mL (≈ 13.2 µM); Ratio (Staphylococcus aureus [16]): <=4; Ratio (Staphylococcus aureus [25]): 2; MBC (Escherichia coli [26]): 8 µg/mL (≈ 13.2 µM); MFC (Candida albicans [27]): 8 µg/mL (≈ 13.2 µM)
COc1c(N2CCNC(C)C2)c(F)cc2c(=O)c(C(=O)O)cn(C3CC3)c12 (stereo unspecified) [GATIFLOXACIN]	8 (≈ 21.3 µM)	2 (≈ 5.33 µM)	2 (≈ 5.33 µM)	0.5 (≈ 1.33 µM)	1 (≈ 2.66 µM)	4 (≈ 10.7 µM)	0.25 (≈ 0.666 µM)	1 (≈ 2.66 µM)	2 (≈ 5.33 µM)	0.5 (≈ 1.33 µM)	0.5 (≈ 1.33 µM)	0.25 (≈ 0.666 µM)	2 (≈ 5.33 µM)	16 (≈ 42.6 µM)	0.5 (≈ 1.33 µM)	8 (≈ 21.3 µM)	4 (≈ 10.7 µM)	4 (≈ 10.7 µM)	2 (≈ 5.33 µM)	4 (≈ 10.7 µM)	MBC (Staphylococcus aureus [23]): 2 µg/mL (≈ 5.33 µM); MIC (Staphylococcus aureus [12]): 2 µg/mL (≈ 5.33 µM); MBC (Escherichia coli [26]): 2 µg/mL (≈ 5.33 µM); MFC (Candida albicans [27]): 0.5 µg/mL (≈ 1.33 µM)
COc1c(N2C[C@@H]3CCCN[C@@H]3C2)c(F)cc2c(=O)c(C(=O)O)cn(C3CC3)c12 [MOXIFLOXACIN]	4 (≈ 9.96 µM)	1 (≈ 2.49 µM)	1 (≈ 2.49 µM)	0.5 (≈ 1.25 µM)	2 (≈ 4.98 µM)	2 (≈ 4.98 µM)	0.25 (≈ 0.623 µM)			0.5 (≈ 1.25 µM)	0.25 (≈ 0.623 µM)	0.25 (≈ 0.623 µM)	1 (≈ 2.49 µM)	128 (≈ 319 µM)	0.25 (≈ 0.623 µM)	4 (≈ 9.96 µM)	2 (≈ 4.98 µM)	4 (≈ 9.96 µM)	1 (≈ 2.49 µM)	4 (≈ 9.96 µM)	MFC (Candida albicans [27]): 0.5 µg/mL (≈ 1.25 µM)
